NTR1 agonist: activates human neurotensin receptor 1; P30989; NTR1-U2OS beta-arrestin-GFP spot imaging, agonist mode; activation, % at 20 µM; hit rate 0.17% among 330,000;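 active = activation at or above 40% of the spot to cytoplasm intensity ratio, with at least 20 cells analyzed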
PG9 Ab binder: PG9 antibody binding by small molecule; hit rate 0.43% among 360,000; TR-FRET gp120-PG9 antibody binding; inhibition, % at 6.7 µM; in the data active = inhibition above about 8.5%
MC4R antagonist: human MC4R antagonism in cAMP assay; P32245; MC4R-expressing cells, MTII-stimulated cAMP, LANCE TR-FRET; inhibition, % at 6.5 µM; hit rate 0.48% among 360,000;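 active = inhibition above its plate's cutoff, the mean of tested wells on that plate plus 3 SD, cut at about 29% in these data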
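Material: human MC4R-expressing U2OS cells. Probe or stimulus: Melanotan II challenge. Dosing: 6.5 µM single dose. Times: 30-min compound, 1-h challenge, 1-h detection, room temperature. Technique: TR-FRET with Eu-cAMP and labeled anti-cAMP, 671 nm. Replication: singlicate.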
NR1D1 modulator: modulates human Rev-erb alpha binding to DNA; P20393; Rev-erbα–FITC-DNA binding, fluorescence polarization, 90 min; activity, % at 10 µM; hit rate 0.79% among 370,000;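 active = activity above about 14%, limit read from the data; passing the limit was not always enough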
Target sequence (P20393 whole entry, looked up): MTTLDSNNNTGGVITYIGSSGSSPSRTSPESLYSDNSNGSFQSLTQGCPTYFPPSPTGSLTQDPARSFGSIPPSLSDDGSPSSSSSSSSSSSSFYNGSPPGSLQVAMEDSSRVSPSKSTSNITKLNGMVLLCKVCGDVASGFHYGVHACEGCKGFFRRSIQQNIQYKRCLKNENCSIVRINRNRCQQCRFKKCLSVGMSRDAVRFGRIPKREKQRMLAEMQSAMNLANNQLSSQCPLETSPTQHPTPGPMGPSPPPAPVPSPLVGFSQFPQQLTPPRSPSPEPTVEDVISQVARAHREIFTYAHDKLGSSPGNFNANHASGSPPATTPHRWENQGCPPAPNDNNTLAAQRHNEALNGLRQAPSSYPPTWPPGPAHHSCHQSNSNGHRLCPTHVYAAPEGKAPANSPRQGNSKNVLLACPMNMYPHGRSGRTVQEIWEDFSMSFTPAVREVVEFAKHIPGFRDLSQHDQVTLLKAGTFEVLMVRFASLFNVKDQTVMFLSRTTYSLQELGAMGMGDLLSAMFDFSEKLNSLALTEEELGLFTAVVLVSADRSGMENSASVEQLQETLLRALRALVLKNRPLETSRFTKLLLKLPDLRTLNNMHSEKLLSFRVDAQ
MC4R barr agon: agonists of human melanocortin 4 receptor (MC4R) beta-arrestin. activation, % at 8.9 µM. U2OS MC4R beta-arrestin complementation, luminescence; percent of melanotan II response, DMSO zero. AID 540308. hit rate 0.98% among 360,000. P32245;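 active = activation above a per-plate cutoff, the mean activation of sample wells on that plate plus 3 SD, cut at about 8% in these data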
MC4R barr conf: human MC4R beta-arrestin agonism confirmation. shares compounds with MC4R barr agon. U2OS MC4R beta-arrestin recruitment, luminescence; scaled DMSO 0%, Melanotan II 100%. activation, % at 8.9 µM. hit rate 31% among 2,400. AID 602192;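 active = mean activation across replicates above the hit cutoff set in the earlier primary screen, cut at about 8% in these data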
MOR-DOR barr ag: counter-screen for MC4R agonists: agonists of mu-delta opioid heterodimer; shares compounds with MC4R barr agon; U2OS PathHunter beta-arrestin, beta-gal luminescence; percent of deltorphin B response, DMSO zero; activation, % at 9.2 µM; hit rate 5.8% among 2,400; AID 602194;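 active = mean activation across replicates exceeds the hit threshold derived in the earlier primary screen, cut at about 18% in these data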
A number is an active result; - = inactive; . = no result given; ! = not confirmed by another sample. An excerpt weighted towards active compounds, which were near 2.5% of everything screened.

SMILES	NTR1 agonist	PG9 Ab binder	MC4R antagonist	NR1D1 modulator	MC4R barr agon	MC4R barr conf	MOR-DOR barr ag
O=C(Nc1ccc(F)cc1F)c1cc(-c2ccc(Cl)cc2)nc2ccccc12	.	.	.	-	.	.	.
O=c1[nH]n(-c2cccc3cccnc23)c(=O)c2ccccc12	-	-	-	-	-	.	.
CN1CCC2(CC1)N=C(c1ccc(F)cc1)C(=S)N2C(=O)c1ccc(C(C)(C)C)cc1	-	-	-	-	11	-	-
COc1ccc(Oc2c(-c3cccs3)cnn(-c3ccc(C)cc3)c2=O)cc1	.	.	.	-	.	.	.
O=C(CC1CCCC1)N[C@H](C(=O)N1CCC[C@H]1C(=O)NC1CCCC1)c1ccccc1	.	-	.	-	.	.	.
Cc1cc(C(O)c2ncc(-c3ccc(Oc4ccccc4)cc3)[nH]2)ccc1F (stereo not drawn)	.	-	-	-	12	-	-
O=C(CSc1ccccc1F)NC(=O)c1ccc(Cl)cc1	-	-	-	-	10	-	-
CCN(CC)Cc1c(C(=O)N/N=C/c2cccc3ccccc23)nnn1-c1nonc1N	-	-	-	-	-	.	.
COc1ccc(-c2cnc3c(NC=O)cc(-c4ccccc4)cn23)cc1OC	.	-	-	-	27	-	-
O=C(NC(=S)NCC1CCCO1)C(c1ccccc1)c1ccccc1 (stereo not drawn)	-	-	-	-	13	-	-
COC(=O)[C@@H]1[C@H](O[Si](C)(C)C(C)(C)C)C2OC2C[C@H]1S(=O)(=O)c1ccccc1 (stereo partly drawn)	.	.	.	-	.	.	.
Cc1cccc(NC(=S)NC(=O)C(c2ccccc2)c2ccccc2)n1	-	-	-	-	33	20	-
Cc1cc(OCCN2CC(C)OC(C)C2)ccc1[N+](=O)[O-] (stereo not drawn)	-	-	-	-	-	.	.
O=C(CNCCC1=CCCCC1)Nc1ccc(N2CCCCCC2)cc1	-	-	-	-	13.2	9.4	-
Nc1nonc1-n1nnc(C(=O)N/N=C/c2ccc(OCc3ccccc3)cc2)c1CNc1ccccc1	-	-	-	-	25	-	-
COc1ccc(Oc2c(Cl)cnn(-c3ccc(Cl)c(Cl)c3)c2=O)cc1	-	-	-	-	-	.	.
O=C(NC(=S)Nc1ccc(S(=O)(=O)N2CCCCC2)cc1)c1cccs1	-	-	-	-	13.3	-	-
Cc1nc(N2CCC(C)CC2)c2c(C)c(C(=O)Nc3cccc(C(F)(F)F)c3)sc2n1	-	-	-	-	-	.	.
Cc1cc(C)c(/C=N/NC(=O)c2nnn(-c3nonc3N)c2CN2CCC(C)CC2)c(C)c1	-	-	-	-	17	16	-
O=C(O)c1ccccc1-c1noc(-c2ccccc2F)n1	.	.	.	-	.	.	.
COC(=O)C[C@H]1CC[C@@H]2[C@@H](COc3ccc(NC(=O)Nc4cccc(C)c4)cc3C(=O)N2C)O1	.	.	.	-	.	.	.
COc1ccc(Nc2nc(-c3ccncc3)nc3ccccc23)cc1	-	-	-	-	19	-	-
O=C(NCc1ccc(F)cc1)c1ccc(S(=O)(=O)N2CCCCC2)cc1	-	-	-	-	-	.	.
CS(=O)(=O)N1c2ccccc2C[C@H]1Cc1cc2ccccc2o1	.	.	.	-	.	.	.
C[C@H]1C(C(=O)N(C)C2CCCCC2)=Cc2c(n(-c3ccc(F)cc3)c(=O)n2CCCOc2ccccc2)C=C1c1ccccc1	.	-	.	-	.	.	.
SMILES	NTR1 agonist	PG9 Ab binder	MC4R antagonist	NR1D1 modulator	MC4R barr agon	MC4R barr conf	MOR-DOR barr ag
CCCc1cc(=O)oc2cc3oc(C)c(C)c3cc12	-	-	-	-	13	-	-
Fc1cccc(Nc2nc(-c3ccncc3)nc3ccccc23)c1	-	-	-	-	12	-	-
O=C(CSc1nc2ccc(NC(=O)CSc3nnnn3-c3ccccc3)cc2s1)Nc1ccccc1	-	-	-	-	14.3	-	-
COc1ccc(C(=O)OCCCN(C)C2CN(Cc3cn(Cc4ccccc4C(F)(F)F)nn3)S(=O)(=O)C2)cc1OC (stereo not drawn)	.	.	.	-	.	.	.
NS(=O)(=O)c1ccc(CCNC(=O)c2ccc(C(=O)c3ccccc3)cc2)cc1	-	-	-	-	-	.	.
Cc1ccc(C(=O)NCC(=O)OCc2c(F)cccc2Cl)cc1	-	-	-	-	-	.	.
N=c1c2c(ccn1Cc1ccccc1)Oc1ccc3ccccc3c1C2c1ccccc1 (stereo not drawn)	.	.	.	-	.	.	.
OC(c1ccc(F)c(F)c1)c1ncc(-c2ccc(Cl)cc2)[nH]1 (stereo not drawn)	.	-	-	-	-	.	.
O=CNc1cc(-c2ccsc2)cn2c(-c3ccccc3)cnc12	.	-	-	-	32	35	-
COC(=O)CSc1nnc(-c2ccc(NS(=O)(=O)c3ccc(C)c(C)c3)cc2)o1	.	.	.	-	.	.	.
C=NC(C(=O)N[C@H]1C(=O)N2C1SC(C)(C)C2C(=O)O)c1ccccc1 (stereo partly drawn)	.	.	.	-	.	.	.
CCOc1ccc(N(CC(=O)Nc2c(C)n(C)n(-c3ccccc3)c2=O)S(=O)(=O)c2cccs2)cc1	.	.	.	-	.	.	.
CCOC(=O)N1CCN(c2nc(-c3ccco3)cc(C(F)(F)F)n2)CC1	-	-	-	-	-	.	.
CC(C)CNc1cccc2c1S(=O)(=O)N(Cc1cccc(F)c1)[C@@H](C)[C@H](c1ccccc1)O2	.	-	.	-	.	.	.
CCN(CC)c1nc(OCCNC(=O)Nc2ccccc2)nc(N(CC)CC)n1	-	-	-	-	13	-	-
O=C(Nc1ccc(-c2noc(COc3ccccc3Cl)n2)cc1)c1ccco1	-	-	-	-	26.8	-	-
Cc1ccc(NC(=O)C2CCN(c3ncccn3)CC2)cc1C	.	.	.	-	.	.	.
COC(=O)C[C@H]1CC[C@@H]2[C@@H](COc3ccc(NC(=O)Nc4ccccc4OC)cc3C(=O)N2C)O1	.	.	.	-	.	.	.
CC(=O)CC[C@H]1CC[C@]2(CCCN(C(=O)C3CCCCC3)C2)O1	.	.	.	-	.	.	.
COc1ccc2oc(C(=O)Nc3ccc(C)cn3)c(C)c2c1	-	-	-	-	13	-	-
C=CC[C@H]1c2ccccc2[C@H]2N3N=Cc4ccccc4[C@H]3[C@H](CCCC)C(=O)N2N1C(=O)NCc1ccccc1	.	.	.	-	.	.	.
CCOC(=O)c1c(NC(=O)CN2CCCc3ccccc32)sc(C(C)=O)c1C	-	-	-	-	23	-	-
O=CN1CCN(C(=O)C2CCN(c3ncnc4c3sc3cccc(F)c34)CC2)CC1	.	.	.	-	.	.	.
CCN1CCN(Cc2ccc(NC(=O)c3ccc(C)c(NC(=O)C(=O)c4c[nH]c5ccccc45)c3)cc2C(F)(F)F)CC1	40.8!	-	-	-	21.6	20.9	-
COc1cc2c(c(OC)c1)C(=O)O[C@H](C)C[C@@H]1O[C@H]1CCCCC(=O)C2	.	.	.	-	.	.	.
Cc1ccc2sc(N(CCCN(C)C)C(=O)c3nc4ccccc4s3)nc2c1C	-	-	-	-	40	26	31
C[C@H]1CN(S(=O)(=O)C(C)(C)C)[C@@H](CCO)/C1=C\CCO	.	-	.	-	.	.	.
CCN1C(=O)C(CC(=O)Nc2ccc(F)cc2)N(Cc2ccco2)C1=S (stereo not drawn)	-	-	-	-	-	.	.
O=C(CCN1C(=O)/C(=C/c2ccccc2F)SC1=S)NC1C=CS(=O)(=O)C1 (stereo not drawn)	-	-	-	-	10	-	-

Bioassay records deposited in PubChem by several laboratories.
